Assay [1] in a line: Antioxidant activity assessed as superoxide anion scavenging activity at 0.1 mM pH 7.4 after 10 mins by NBT assay. It counts as functional. The method, boiled down:
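Superoxide generated by xanthine/xanthine oxidase (0.07 U/mL) in 0.1 M phosphate buffer pH 7.4 containing NBT and compound at 0.1 mM final. After 10 min at rt, absorbance read at 560 nm. Caffeic acid as standard.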

A short description of assay [2]: Antioxidant activity assessed as inhibition of linoleic acid peroxidation activity at 10 uL. Type of assay: functional. The arrangement: scale not given: the % may be the effect or the level left. The method, boiled down: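 AAPH-initiated peroxidation of sodium linoleate dispersion (16 mM, 10 μL) in 0.05 M phosphate buffer pH 7.4 at 37 °C under air. Initiator was 50 μL of 40 mM AAPH, with 10 μL compound added. Conjugated diene hydroperoxide followed at 234 nm. Trolox as reference.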

The target of assay [3] is Lipoxygenase (Glycine max, UniProt Q39829). The experiment in a line: Inhibition of soybean lipoxygenase using sodium linoleate as substrate by UV-based analysis. The method, boiled down: (§1)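 Soybean lipoxygenase (enzyme 1/9 ×10⁻⁴ w/v in saline) incubated at rt with 0.1 mM sodium linoleate and compound in DMSO, at several concentrations from 1 to 100 µM diluted from 10 mM stock. Conversion to 13-hydroperoxylinoleic acid recorded at 234 nm; IC50 derived. NDGA as reference inhibitor.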

A short description of assay [4]: Antiinflammatory activity assessed as NO release at 100 uM after 60 mins in presence of L-cysteine by Griess reagent-based relative to control. It counts as functional. The method, boiled down: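 NO-release test: compound at 100 μM final (from DMSO) in 50 mM phosphate buffer pH 7.4 containing 1 mM L-cysteine, 60 min at 37 °C. Reaction mixture then treated with Griess reagent, left 10 min at rt, absorbance read at 540 nm. Sodium nitroprusside as standard. Mean of three to four determinations.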

Assay [5] in a line: Antioxidant activity assessed as hydroxyl radical scavenging activity at 0.1 mM measured after 30 mins. It counts as functional. The method, boiled down:
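Hydroxyl radicals from Fe3+/ascorbic acid: EDTA 0.1 mM, Fe3+ 167 μM, DMSO 33 mM, compound 0.1 mM and ascorbic acid 10 mM in 50 mM phosphate buffer pH 7.4. Incubated 37 °C for 30 min, stopped with 17% w/v TCA. Read-out is inhibition of formaldehyde formation, given as % scavenging. Trolox as reference.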

Assay [6] is described as follows: Antioxidant activity assessed as ABTS radical cation scavenging activity by measuring trolox equivalents at 10 uL after 1 min. Type of assay: functional. The method, boiled down: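 ABTS radical cation made from 2 mM aqueous ABTS plus 0.17 mM potassium persulfate in 20 mM phosphate buffer pH 7.4, kept 12–16 h dark at rt. Diluted with ethanol to A734 0.70, then mixed with 10 μL compound from 10 mM stock. Absorbance read at rt 1 min after mixing. Trolox as standard.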

Assay [7] can be described thus: Antioxidant activity assessed as DPPH free radical scavenging activity at 0.1 mM measured after 20 to 60 mins. It counts as functional. The method, boiled down: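 DPPH 0.1 mM in absolute ethanol with compound at 0.1 mM final (from DMSO). Absorbance at 517 nm recorded after 20 and 60 min at rt. NDGA as standard.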
In general terms: DPPH is a stable violet radical that fades when it is reduced.

Assay [8] has as its system Primary neuron. Briefly: Neuroprotective activity against oxygen-glucose deprivation-induced cell death in Sprague-Dawley rat primary neuronal cells assessed as cell viability at 1 to 100 uM treated at onset of recovery period and measured at 24 hrs of recovery by MTT assay relative to control. Type of assay: functional, cell-based. The method, boiled down: (§2)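 Rat cortical neurons from E16–17 Sprague-Dawley embryos, used at 6–7 days in serum-free medium. OGD: glucose-free medium bubbled with 95% N2/5% CO2, <0.1% O2, 6.5% CO2, 37 °C, 4 h. Compound added at start of 24 h normoxic recovery. Viability by MTT (0.2 mg/mL, 1.5 h), lysis with HCl/SDS, read at 595/690 nm, relative to 100% control. Four to eight culture batches, each in quadruplicate.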
On the technique in general: Tetrazolium assays rely on reduction of a dye to a coloured formazan, in cell work by metabolically active cells.

Assay [9] relates to Primary neuron. The experiment in a line: Neuroprotective activity against oxygen-glucose deprivation-induced cell death in Sprague-Dawley rat primary neuronal cells assessed as cell viability at 0.3 to 100 uM treated at onset of recovery period and measured at 24 hrs of recovery by MTT assay relative to control. Type of assay: functional, cell-based. The method, boiled down: as §2

Assay [10] is described as follows: Neuroprotective activity against oxygen-glucose deprivation-induced cell death in Sprague-Dawley rat primary neuronal cells assessed as cell viability at 100 uM treated at onset of recovery period and measured at 24 hrs of recovery by MTT assay relative to control. It counts as functional. The settings on record: Primary neuron, read-out: Activity. The method, boiled down: as §2

Assay [11] is described as follows: Neuroprotective activity against oxygen-glucose deprivation-induced cell death in Sprague-Dawley rat primary neuronal cells assessed as cell viability at 250 uM treated at onset of recovery period and measured at 24 hrs of recovery by MTT assay relative to control. Type of assay: functional. The settings on record: Primary neuron, read-out: Activity. The method, boiled down: as §2

The subject of assay [12] is Primary neuron. Briefly: Neuroprotective activity against oxygen-glucose deprivation-induced cell death in Sprague-Dawley rat primary neuronal cells assessed as cell viability at 1 to 250 uM treated at onset of recovery period and measured at 24 hrs of recovery by MTT assay relative to control. It counts as functional, cell-based. The method, boiled down:
as §2

A short description of assay [13]: Neuroprotective activity against oxygen-glucose deprivation-induced cell death in Sprague-Dawley rat primary neuronal cells assessed as cell viability at 50 uM treated at onset of recovery period and measured at 24 hrs of recovery by MTT assay relative to control. The settings on record: Primary neuron, read-out: Activity. Type of assay: functional. The method, boiled down:
as §2

A short description of assay [14]: Neuroprotective activity against oxygen-glucose deprivation-induced cell death in Sprague-Dawley rat primary neuronal cells assessed as cell viability at 10 uM treated at onset of recovery period and measured at 24 hrs of recovery by MTT assay relative to control. It counts as functional. The settings on record: Primary neuron, read-out: Activity. The method, boiled down: as §2

In assay [15] the test system is Primary neuron. Briefly: Neuroprotective activity against oxygen-glucose deprivation-induced cell death in Sprague-Dawley rat primary neuronal cells assessed as cell viability at 0.5 to 10 uM treated at onset of recovery period and measured at 24 hrs of recovery by MTT assay relative to control. It counts as functional, cell-based. The method, boiled down: as §2

In assay [16] the test system is Primary neuron. Briefly: Neuroprotective activity against oxygen-glucose deprivation-induced cell death in Sprague-Dawley rat primary neuronal cells assessed as cell viability at 0.5 to 250 uM treated at onset of recovery period and measured at 24 hrs of recovery by MTT assay relative to control. Type of assay: functional, cell-based. The method, boiled down: as §2

Assay [17] deals with Lipoxygenase (Glycine max) (UniProt Q39829). The experiment in a line: Inhibition of soybean lipoxygenase at 1 to 100 uM using sodium linoleate as substrate by UV-based analysis relative to control. The method, boiled down:
as §1

Assay [18] has as its system Rattus norvegicus. The experiment in a line: Antiinflammatory activity in Fisher 344 rat model of carrageenan-induced edema assessed as inhibition of carrageenan-induced paw edema at 0.01 mmol/kg, ip dosed simultaneously with carrageenan injection relative to control. The settings on record: Fisher 344, ip. Type of assay: functional. The method, boiled down: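 Fisher 344 rats (150–200 g), both sexes. Edema was induced by intradermal injection of 0.1 mL 2% carrageenan in water into the right hind paw. Compound was suspended in water with a few drops of Tween 80. Rats were euthanized 3.5 h later. The injected-minus-uninjected paw weight difference was compared with water or Tween-water controls as % inhibition. Mean of two experiments, n = 6 each.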

For assay [19], the system named is Primary neuron. The experiment in a line: Neuroprotective activity against oxygen-glucose deprivation-induced cell death in Sprague-Dawley rat primary neuronal cells assessed as cell viability at 1 to 10 uM treated at onset of recovery period and measured at 24 hrs of recovery by MTT assay relative to control. Type of assay: functional, cell-based. The method, boiled down: as §2

Calls of active or inactive are those of the source. The rule behind the calls is not given here.

In general, IC50 refers to the concentration needed to halve the response being measured. What is called inhibition is the percentage by which the read-out fell short of the control. For orientation: inhibition in vivo means the change of the read-out against control, counted positive when it falls.

`O=C(O)/C=C/c1ccc(O)c(O)c1`: in [1], the Activity was determined as 15%.

Turning to `CC(C)(C)/[N+]([O-])=C/c1cc2ccccc2nc1Cl`, the outcome in [2], in [6] and in [8] was inactive. Besides, the Activity in assay [1] came to 16%; in [4], 7.5%; in [5] it was 97%; in [7] it was 7%. In addition, 32.5 µM corresponded to half-maximal inhibition in assay [3] (IC50).

Regarding `COc1ccc2nc(Cl)c(/C=[N+](\[O-])Cc3ccccc3)cc2c1`, the Activity in [2] amounted to 100%; in assay [1], 18%; in [4] it was 12.5%; in assay [5], 65%; in [7], 3%. The molecule also showed an IC50 in assay [3] of 100 µM. Further, the result in assay [6] and in assay [9] was inactive.

As for `CC(C)(C)/[N+]([O-])=C/c1cc2ccccc2nc1O`, the Activity in assay [2] is 100%; in [1] it was 23%; in assay [5], 99%; in assay [6], 6%. This molecule showed an IC50 in assay [3] of 36.5 µM. The viability at 100 µM in assay [10] was 48.8%. In addition, in assay [7], the result was inactive. In assay [11], the viability at 250 µM was 55%.

`Cc1ccc2nc(N(C)C)c(/C=[N+](\[O-])Cc3ccccc3)cc2c1`: the outcome in assay [12] was Active.

Turning to `Cc1ccc2nc(Cl)c(/C=[N+](\[O-])Cc3ccccc3)cc2c1`, the viability at 50 µM in [13] was 56.8%. Also, the viability at 10 µM in assay [14] came to 55.4%.

In the case of `Cc1c(C)c2c(c(C)c1O)CCC(C)(C(=O)O)O2` (stereo unspecified), the results for the Activity in assay [2], in assay [5] and in [6] were 88%, 73% and 91%, respectively.

For `Cc1ccc2nc(Cl)c(/C=N/OCc3ccccc3)cc2c1`, in [15], the outcome was inactive.

As for `[O-]/[N+](=C\c1cc2cc(Cl)ccc2nc1Cl)Cc1ccccc1`, the outcome in assay [12] was inactive.

On to `[O-]/[N+](=C\c1cc2ccccc2nc1Cl)Cc1ccccc1`, for which the result in [8] was inactive.

As for `Cc1ccc2nc(O)c(/C=[N+](\[O-])C(C)(C)C)cc2c1`, the result in assay [12] was Active.

On to `Cc1ccc2nc(Cl)c(/C=N/NCc3ccccc3)cc2c1`, for which the outcome in assay [12] was inactive.

Turning to `Cc1ccc2nc(Cl)c(/C=N/Cc3ccccc3)cc2c1`, the result in assay [16] was inactive.

Regarding `Cc1ccc2nc(Cl)c(/C=N/O)cc2c1`, the outcome in [16] was inactive.

Turning to `Cc1ccc2nc(Cl)c(/C=N/C(C)(C)C)cc2c1`, the result in assay [12] was inactive.

As for `Cc1ccc2nc(O)c(/C=[N+](\[O-])Cc3ccccc3)cc2c1`, the result in [12] was Active.

Regarding `[O-]/[N+](=C\c1cc2cc(O)ccc2nc1Cl)Cc1ccccc1`, in assay [12], the outcome was inactive.

Consider `Cc1ccc2nc(Cl)c(/C=N/N)cc2c1`, for which the result in [12] was inactive.

`CC(C)(C)/[N+]([O-])=C/c1cc2ccccc2n2nnnc12`: the result in assay [8] was inactive.

As to `COc1ccc2nc(Cl)c(/C=[N+](/C)[O-])cc2c1`, the Activity in [2] came to 100%; in [1] it was 29%; in assay [4], 11%; in assay [5] it was 100%. Besides, the outcome in assay [12], in [6] and in [7] was inactive. Further, the inhibition in [17] amounted to 26%.

On to `CC(Cc1ccc(O)c(O)c1)C(C)Cc1ccc(O)c(O)c1` (stereo unspecified) [NORDIHYDROGUAIARETIC ACID], for which the Activity in assay [7] came to 93%.

With `COc1nc2ccccc2cc1/C=[N+](\[O-])Cc1ccccc1`, in [8], the outcome was inactive.

In the case of `COc1nc2ccc(C)cc2cc1/C=[N+](\[O-])Cc1ccccc1`, the result in assay [8] was inactive.

On to `COc1ccc2nc(Cl)c(C=O)cc2c1`, for which the result in [8] was inactive.

In the case of `Cc1ccc2ncc(/C=[N+](\[O-])Cc3ccccc3)cc2c1`, the outcome in assay [12] was Active.

Consider `COc1ccc2cc(/C=[N+](\[O-])Cc3ccccc3)c(Cl)nc2c1`, for which, in assay [8], the result was inactive.

In the case of `Cc1ccc2nc(Cl)c(/C=[N+](\[O-])c3ccccc3)cc2c1`, the outcome in [12] was inactive.

As to `COc1ccc(OC)c2nc(Cl)c(/C=[N+](\[O-])Cc3ccccc3)cc12`, the outcome in assay [8] was inactive.

For `COc1ccc2c(c1)c(CC(=O)O)c(C)n2C(=O)c1ccc(Cl)cc1` [INDOMETHACIN], in assay [18], the inhibition in vivo at 10 µmol/kg was found to be 47%.

On to `CNc1nc2ccc(C)cc2cc1/C=[N+](\[O-])Cc1ccccc1`, for which, in assay [19], the result was inactive.
